Measured values of several laboratories.
Each line is one published result; the experiments were not run side by side.
Observed: cell growth or viability

SMILES	cell line	assay	conditions	endpoint	result
C[C@@H]1CC[C@@H]([C@](C)(O)Cn2cnc3ccccc32)[C@H](OCc2ccccc2)C1	HeLa	MTT	30 µM, 72 h	inhibition	89%
O=C(C=Cc1cccc(F)c1)Nc1cc(-c2ccnc(N3CCC(O)CC3)c2)ccn1	HeLa	MTT	5 µM	inhibition	82.7%
C=C(COCc1ccccc1)[C@@H]1CC[C@@H](C)C[C@H]1OCc1ccccc1	HeLa	MTT	10 µM, 72 h	inhibition	40.4%
Cc1nc(Nc2ccc3c(c2)C(C)(C)C(=O)N3C)c2ccccc2n1	H22	MTT	–	IC50	24.1 µM
C=CC(=O)NC1CCN(c2ncc3ncnc(Nc4ccc(Oc5ccc6c(c5)ncn6C)c(C)c4)c3n2)CC1	HPAC	–	–	EC50	0.0351 µM
Cc1nc(Nc2ccc3c(c2)CC(=O)N3)c2ccccc2n1	H22	MTT	–	IC50	10.5 µM
C[C@@H]1CC[C@@H]([C@@](O)(CNCc2ccccc2)COCc2ccc(F)cc2)[C@H](OCc2ccc(F)cc2)C1	HeLa	MTT	10 µM, 72 h	inhibition	96%
O=C(C=Cc1ccccc1)Nc1cc(-c2ccnc(N3CCC(O)CC3)c2)ccn1	HeLa	MTT	5 µM	inhibition	75.2%
COc1ccc(CNC[C@@](C)(O)[C@@H]2CC[C@@H](C)C[C@H]2OCc2ccccc2)cc1	HeLa	MTT	30 µM, 72 h	inhibition	98.9%
COc1cc2ncnc(N(C)c3ccc4c(c3)/C(=C/c3cccc(Cl)c3)C(=O)N4C)c2cc1OC	H22	MTT	–	IC50	4.47 µM
Cc1cccc(/C=C/C(=O)Nc2cccc(-c3ccnc(N4CCC(O)CC4)c3)c2)c1	HeLa	MTT	5 µM	inhibition	54.9%
COc1ccc(COC[C@@](O)(CNCc2ccc(F)cc2)[C@@H]2CC[C@@H](C)C[C@H]2OCc2ccc(OC)cc2)cc1	HeLa	MTT	10 µM, 72 h	inhibition	95%
O=C(C=Cc1ccccc1)Nc1cccc(-c2ccnc(N3CCOCC3)c2)c1	HeLa	MTT	5 µM	inhibition	28.4%
Cc1c(C(=O)O)ccc2c3n(nc12)[C@@H]1[C@H](C3)N(CC2CC2)[C@@]2(C(=O)Nc3cc(Cl)ccc32)[C@H]1c1cccc(Cl)c1F	U2OS	–	–	GI50	> 0.09 µM
O=C(C=Cc1ccccc1)Nc1cc(-c2ccnc(N3CCOCC3)c2)ccn1	HeLa	MTT	5 µM	inhibition	74%
COc1cccc(CNC[C@@](C)(O)[C@@H]2CC[C@@H](C)C[C@H]2OCc2ccccc2)c1	HeLa	MTT	30 µM, 72 h	inhibition	97.9%
CC1(C)CCC2(CC1)N[C@@H](C(=O)N[C@@H]1CC[C@@H](C(N)=O)OC1)[C@H](c1ccnc(Cl)c1F)[C@]21C(=O)Nc2cc(Cl)ccc21	U2OS	resazurin	72 h	GI50	> 1 µM
Cc1cccc(/C=C/C(=O)Nc2cccc(-c3ccnc(N4CCOCC4)c3)c2)c1	HeLa	MTT	5 µM	inhibition	24.1%
